According to paper PMC6976987 (Molecular Genetics and Metabolism Reports, 2020):

Key:
Type in all cases: in vivo, human
[1] = Paroxetine drug interaction study: eliglustat pharmacokinetics in healthy adults; settings: for AUC: AUC0-τ; for AUC / AUC(0-inf) / Cmax: mean (SD); for AUC(0-inf): AUC0-∞
Method in brief: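 Open-label, fixed-sequence study in healthy CYP2D6 non-poor metabolizers. Oral test compound 84 mg, fasted: single dose Day 1, BID Days 2–8, then BID with a strong CYP2D6 inhibitor 30 mg QD Days 9–18. Plasma sampled to 36 h Day 1, 12 h Day 8, 72 h Day 18, plus pre-dose samples. LC-MS/MS, LLOQ 0.5 ng/mL. Non-compartmental PK, tmax as median (min, max); ratios from log-transformed mixed-effects model.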

[2] = Rifampin drug interaction study: eliglustat pharmacokinetics in healthy adults; settings: for increase in eliglustat AUC: single infusion of rifampin 600 mg with single oral dose of eliglustat 127 mg; for Ratio (%) of geometric least squares mean, AUC0-t / AUC: 0 to 12 h; for Tmax: median (minimum, maximum); for AUC: AUC0-τ
Safety assessments = experiment: Safety assessments
Method in brief: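 Open-label study in healthy adults. Safety was monitored after a single dose (Day 1), during multiple doses alone (Days 2–8), and during co-dosing (Days 9–15 with the CYP3A/P-gp inhibitor; Days 9–18 with the CYP2D6 inhibitor). Measures: treatment-emergent AEs, clinical labs, vital signs, physical exams, 12-lead ECG, 12 h continuous telemetry. An AE counted as treatment-related if possibly, probably or definitely related to study drug.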

[3] = CYP2D6 EMs only, eliglustat 84 mg BID with paroxetine 30 mg QD
[4] = CYP2D6 non-PMs, eliglustat 84 mg BID with paroxetine 30 mg QD
[5] = CYP2D6 PMs, eliglustat 84 mg BID with oral rifampin 600 mg QD
[6] = CYP2D6 PMs, multiple dose Day 6, test 600 mg rifampin oral QD + 84 mg eliglustat oral BID (N = 6) vs reference 84 mg eliglustat oral BID alone (N = 6)
[7] = CYP2D6 non-PMs, eliglustat 127 mg BID with oral rifampin 600 mg QD
[8] = CYP2D6 non-PMs, multiple dose Day 6, test 600 mg rifampin oral QD + 127 mg eliglustat oral BID (N = 18) vs reference 127 mg eliglustat oral BID alone (N = 19)
[9] = human, plasma, oral, 84 mg, CYP2D6 PMs, eliglustat 84 mg BID, monotherapy period Days 2 to 6, mean (SD)
[10] = human, plasma, oral, 127 mg, CYP2D6 non-PMs (N = 19), eliglustat 127 mg BID, monotherapy period Days 2 to 6, mean (SD)
[11] = human, plasma, oral, 127 mg, IMs/EMs only (N = 14), eliglustat 127 mg BID, monotherapy period Days 2 to 6, mean (SD)
[12] = human, plasma, po, CYP2D6 PMs, eliglustat 84 mg BID + rifampin 600 mg oral QD, concomitant period Days 2 to 6, mean (SD)
[13] = human, plasma, po, CYP2D6 non-PMs (N = 18), eliglustat 127 mg BID + rifampin 600 mg oral QD, concomitant period Days 2 to 6, mean (SD)
[14] = human, plasma, po, IMs/EMs only (N = 13), eliglustat 127 mg BID + rifampin 600 mg oral QD, concomitant period Days 2 to 6, mean (SD)
[15] = concomitant dosing of eliglustat with paroxetine
[16] = concomitant dosing of eliglustat with paroxetine, Days 9 to 18, N = 35

increase in eliglustat AUC0-τ compared to eliglustat alone [1, 3]: 8.4 fold
increase in eliglustat Cmax compared to eliglustat alone [1, 3]: 7.0 fold
increase in eliglustat AUC0-τ (exposure) compared to eliglustat alone [1, 4]: 8.9 fold
increase in eliglustat Cmax compared to eliglustat alone [1, 4]: 7.3 fold
Ratio (%) of geometric least squares mean, AUC0-t ([1]; all subjects, multiple dose, test 30 mg paroxetine oral QD + 84 mg eliglustat oral BID (N = 33) vs reference 84 mg eliglustat oral BID alone (N = 34), 0 to 12 h): 8.93%
Ratio (%) of geometric least squares mean, Cmax ([1]; all subjects, multiple dose, test 30 mg paroxetine oral QD + 84 mg eliglustat oral BID (N = 33) vs reference 84 mg eliglustat oral BID alone (N = 36)): 7.31%
Tmax ([1]; eliglustat 84 mg BID, Days 2 to 8, all (N = 36), median (minimum, maximum)): 2.0 (0.5–3.0) h
Tmax ([1]; human, plasma, oral, 84 mg): 2 h
half-life ([1]; human, plasma, oral, 84 mg): 4.2 h
AUC ([1]; human, plasma, oral, 84 mg, eliglustat 84 mg BID, Days 2 to 8, CYP2D6 EMs only (N = 33), 0 to 12 h): 120 ng·h/mL
AUC ([1]; human, plasma, oral, 84 mg, eliglustat 84 mg BID, Days 2 to 8, all (N = 34), 0 to 12 h): 120 ng·h/mL
AUC(0-inf) ([1]; human, plasma, oral, 84 mg, eliglustat 84 mg single dose, Day 1, CYP2D6 EMs only (N = 28)): 77.4 ng·h/mL
AUC(0-inf) ([1]; human, plasma, oral, 84 mg, eliglustat 84 mg single dose, Day 1, all (N = 30)): 78.1 ng·h/mL
Cmax ([1]; human, plasma, oral, 84 mg, eliglustat 84 mg BID, Days 2 to 8, CYP2D6 EMs only (N = 33)): 19.4 ng/mL
Cmax ([1]; human, plasma, oral, 84 mg, eliglustat 84 mg BID, Days 2 to 8, all (N = 36)): 19.3 ng/mL
Cmax ([1]; human, plasma, oral, 84 mg, eliglustat 84 mg single dose, Day 1, CYP2D6 EMs only (N = 33)): 10.9 ng/mL
Cmax ([1]; human, plasma, oral, 84 mg, eliglustat 84 mg single dose, Day 1, all (N = 36)): 10.7 ng/mL
AUC ([1]; human, plasma, oral, eliglustat 84 mg BID + paroxetine 30 mg QD, Days 9 to 18, CYP2D6 EMs only (N = 30), 0 to 12 h): 847 ng·h/mL
Cmax ([1]; human, plasma, oral, eliglustat 84 mg BID + paroxetine 30 mg QD, Days 9 to 18, CYP2D6 EMs only (N = 30)): 110 ng/mL
Cmax ([1]; human, plasma, oral, eliglustat 84 mg BID + paroxetine 30 mg QD, Days 9 to 18, all (N = 33)): 110 ng/mL
increase in eliglustat AUC ([2]; CYP2D6 EMs): 24%
reduction of eliglustat AUC0-τ compared with eliglustat alone [2, 5]: > 95%
reduction of eliglustat Cmax compared with eliglustat alone [2, 5]: > 95%
Ratio (%) of geometric least squares mean, Cmax [2, 6]: 0.05%
Ratio (%) of geometric least squares mean, AUC0-t [2, 6]: 0.04%
effect on mean eliglustat exposure ([2]; CYP2D6 PMs, single 30-min infusion of rifampin 600 mg with single oral dose of eliglustat 84 mg): no effect
Ratio (%) of geometric least squares mean, AUC0-∞ ([2]; CYP2D6 PMs, single dose Day 1, test 600 mg rifampin IV + 84 mg eliglustat oral (N = 6) vs reference 84 mg eliglustat oral (N = 5)): 0.95%
Ratio (%) of geometric least squares mean, Cmax ([2]; CYP2D6 PMs, single dose Day 1, test 600 mg rifampin IV + 84 mg eliglustat oral (N = 6) vs reference 84 mg eliglustat oral (N = 6)): 0.97%
reduction of eliglustat AUC0-τ (exposure) compared with eliglustat alone [2, 7]: > 85%
reduction of eliglustat Cmax compared with eliglustat alone [2, 7]: > 85%
Ratio (%) of geometric least squares mean, Cmax [2, 8]: 0.16%
Ratio (%) of geometric least squares mean, AUC0-t [2, 8]: 0.15%
Ratio (%) of geometric least squares mean, AUC0-∞ ([2]; CYP2D6 non-PMs, single dose Day 1, test 600 mg rifampin IV + 127 mg eliglustat oral (N = 17) vs reference 127 mg eliglustat oral alone (N = 19)): 1.19%
Ratio (%) of geometric least squares mean, Cmax ([2]; CYP2D6 non-PMs, single dose Day 1, test 600 mg rifampin IV + 127 mg eliglustat oral (N = 19) vs reference 127 mg eliglustat oral alone (N = 19)): 1.19%
increase in eliglustat AUC ([2]; URMs): 11%
Cmax ([2]; human, plasma, iv, CYP2D6 non-PMs (N = 19), eliglustat 127 mg single dose + rifampin 600 mg IV single dose, concomitant period Day 1, mean (SD)): 17.9 ng/mL
half-life ([2]; human, plasma, iv, t1/2z, CYP2D6 PMs, eliglustat 84 mg single dose + rifampin 600 mg IV single dose, concomitant period Day 1, mean (SD)): 6.9 h
Tmax ([2]; human, plasma, iv, CYP2D6 PMs, eliglustat 84 mg single dose + rifampin 600 mg IV single dose, concomitant period Day 1): 4 h
Tmax ([2]; human, plasma, iv, CYP2D6 non-PMs (N = 19), eliglustat 127 mg single dose + rifampin 600 mg IV single dose, concomitant period Day 1): 3 h
AUC [2, 9]: 922 ng·h/mL
Cmax [2, 9]: 113 ng/mL
Tmax ([2]; human, plasma, oral, 84 mg, CYP2D6 PMs, eliglustat 84 mg BID, monotherapy period Days 2 to 6): 3 h
AUC [2, 10]: 295 ng·h/mL
AUC [2, 11]: 378 ng·h/mL
Cmax [2, 10]: 42.8 ng/mL
Cmax [2, 11]: 54.7 ng/mL
Tmax ([2]; human, plasma, oral, 127 mg, CYP2D6 non-PMs (N = 19), eliglustat 127 mg BID, monotherapy period Days 2 to 6): 2 h
AUC [2, 12]: 38 ng·h/mL
AUC [2, 13]: 29.3 ng·h/mL
AUC [2, 14]: 31 ng·h/mL
Cmax [2, 12]: 5.7 ng/mL
Cmax [2, 13]: 4.67 ng/mL
Cmax [2, 14]: 4.89 ng/mL
Tmax ([2]; human, plasma, po, CYP2D6 PMs, eliglustat 84 mg BID + rifampin 600 mg oral QD, concomitant period Days 2 to 6): 2.5 h
Tmax ([2]; human, plasma, po, CYP2D6 non-PMs (N = 18), eliglustat 127 mg BID + rifampin 600 mg oral QD, concomitant period Days 2 to 6): 1.5 h
changes in eliglustat exposure ([2]; in the presence of a single IV infusion of rifampin, called negligible): < 19%
effect of a single intravenous dose of rifampin on eliglustat ([2]; single IV rifampin dose, overall statement): no effect
SMILES: CCCCCCCC(=O)N[C@H](CN1CCCC1)[C@H](O)c1ccc2c(c1)OCCO2 [eliglustat]
tolerability (Safety assessments; administered alone and with paroxetine): well tolerated
subjects with application site dermatitis (Safety assessments; [15]): 31.4%
subjects with moderate treatment-related headache (Safety assessments; [15]): 11.4%
number of AEs (Safety assessments; [16]): 194 events
subjects with AEs (Safety assessments; [16]): 91.4%
